In ChEMBL document CHEMBL4342456, “Preventing Morphine-Seeking Behavior through the Re-Engineering of Vincamine's Biological Activity” (J Med Chem, 2020):

Tests used:
Type in all cases: cell-based
[1] = molecular target: C-C chemokine receptor type 8 (Homo sapiens, UniProt P51685); experiment: Antagonist activity at human CCR8 expressed in CHOK1 cells assessed as reduction in CCL1-induced beta-arrestin 2 recruitment incubated for 30 mins followed by CCL1 addition and measured after 90 or 180 mins by pathhunter beta-arrestin assay
Method in brief: (§1)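 PathHunter beta-arrestin recruitment, antagonist mode, run at DiscoverX. Cells seeded and held at 37 °C, then preincubated with test sample for 30 min at 37 °C or room temperature (1% vehicle). Agonist then added at EC80 for 90 or 180 min. […] IC50 comes from concentration–response runs in the same format.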

[2] = molecular target: T1, Neuropeptide S receptor (Homo sapiens, UniProt Q6W5P4); experiment: Antagonist activity at human Gq-coupled NPSR1b expressed in human U2OS cells assessed as inhibition in neuropeptide S-induced beta-arrestin 2 recruitment incubated for 30 mins followed by neuropeptide S addition and measured after 90 or 180 mins by pathhunter beta-arrestin assay; method in brief: as §1
T1 sequence (Q6W5P4 whole entry): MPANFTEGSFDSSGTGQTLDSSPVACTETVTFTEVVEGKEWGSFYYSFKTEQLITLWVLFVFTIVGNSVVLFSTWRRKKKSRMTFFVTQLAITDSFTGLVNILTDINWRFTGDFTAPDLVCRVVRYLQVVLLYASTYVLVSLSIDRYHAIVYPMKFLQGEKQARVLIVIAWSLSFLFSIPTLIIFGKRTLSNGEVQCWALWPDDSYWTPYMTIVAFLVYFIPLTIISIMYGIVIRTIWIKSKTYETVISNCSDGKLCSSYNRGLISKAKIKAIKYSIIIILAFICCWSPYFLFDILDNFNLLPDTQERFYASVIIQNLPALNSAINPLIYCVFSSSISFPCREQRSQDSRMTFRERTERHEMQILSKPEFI

[3] = molecular target: T2, Prolactin-releasing peptide receptor (Homo sapiens, UniProt P49683); experiment: Antagonist activity at human Gq-coupled PRLHR expressed in CHOK1 cells assessed as inhibition in prolactin releasing peptide (1 to 31)-induced beta-arrestin 2 recruitment incubated for 30 mins followed by prolactin releasing peptide (1 to 31) addition and measured after 90 or 180 mins by pathhunter beta-arrestin assay; method in brief: as §1
T2 sequence (P49683 whole entry): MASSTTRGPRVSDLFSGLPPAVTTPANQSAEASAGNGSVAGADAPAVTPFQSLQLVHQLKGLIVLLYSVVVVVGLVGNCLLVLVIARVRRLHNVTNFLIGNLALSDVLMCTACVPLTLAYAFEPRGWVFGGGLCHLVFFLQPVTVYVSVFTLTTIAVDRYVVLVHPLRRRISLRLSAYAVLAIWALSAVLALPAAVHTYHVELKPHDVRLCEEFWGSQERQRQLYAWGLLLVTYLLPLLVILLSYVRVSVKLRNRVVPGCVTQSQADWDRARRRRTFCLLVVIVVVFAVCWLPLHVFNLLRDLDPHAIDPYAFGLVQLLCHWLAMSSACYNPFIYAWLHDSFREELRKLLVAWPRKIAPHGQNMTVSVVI

C-C chemokine receptor type 8, sequence (P51685 whole entry): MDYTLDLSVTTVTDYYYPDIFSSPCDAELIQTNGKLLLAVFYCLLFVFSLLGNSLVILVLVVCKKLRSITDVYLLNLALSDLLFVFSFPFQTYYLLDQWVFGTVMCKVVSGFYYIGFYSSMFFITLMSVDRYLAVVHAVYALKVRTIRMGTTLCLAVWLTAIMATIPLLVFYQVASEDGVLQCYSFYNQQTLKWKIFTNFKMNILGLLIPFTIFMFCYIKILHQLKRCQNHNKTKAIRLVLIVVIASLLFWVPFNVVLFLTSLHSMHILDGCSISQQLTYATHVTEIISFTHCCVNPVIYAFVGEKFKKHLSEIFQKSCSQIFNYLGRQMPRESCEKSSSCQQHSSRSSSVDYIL

IC50 [1]: 5.2 µM
IC50 [2]: 5.77 µM
IC50 [3]: 2.43 µM
Structure (SMILES): CC[C@]12C=C(C(=O)OC)n3c(c(CCNC(=O)c4ccc(Br)cc4)c4ccccc43)[C@H]1N(C#N)CCC2
